Reference: ChEMBL document CHEMBL2177058 (J Med Chem, 2012)
The source made the active and inactive calls. The calls are words filed in the database; no cut-off is given here.

Key:
[1] = target: D(2) dopamine receptor (Homo sapiens, UniProt P14416); experiment: biochemical; format: cell-based, CHOp
[2] = target: D(3) dopamine receptor (Homo sapiens, UniProt P35462); experiment: Displacement of [3H]YM-09151-2 from human dopamine D3 receptor expressed in CHOp cells; format: cell-based
[3] = target: D(1A) dopamine receptor (Homo sapiens, UniProt P21728); experiment: Displacement of [3H]SCH-23390 from human dopamine D1 receptor expressed in LHD1 cells; format: cell-based
[4] = target: T1, Kappa-type opioid receptor (Homo sapiens, UniProt P41145); experiment: Agonist activity at human kappa opioid receptor expressed in CHO cell membranes incubated for 60 mins by [35S]GTPgammaS binding assay; format: functional
[5] = target: Delta-type opioid receptor (Homo sapiens, UniProt P41143); experiment: Displacement of [3H]pCl-DPDPE from human delta opioid receptor expressed in CHO cell membranes incubated for 60 mins by liquid scintillation counting
[6] = target: Mu-type opioid receptor (Homo sapiens, UniProt P35372); experiment: Displacement of [3H]DAMGO from human mu opioid receptor expressed in CHO cell membranes incubated for 60 mins by liquid scintillation counting
[7] = target: T1, Kappa-type opioid receptor; experiment: Displacement of [3H]U69,593 from human kappa opioid receptor expressed in CHO cell membranes incubated for 60 mins by liquid scintillation counting
[8] = tested on: Mus musculus; experiment: Analgesic activity in CD1 mouse assessed as inhibition of acetic acid induced writhing at 2.5 mg/kg, sc dosed 30 mins before acetic acid challenge in presence of 20 mg/kg, sc KOP receptor antagonist nor-BNI; format: functional, organism-based
[9] = tested on: Mus musculus; experiment: Analgesic activity in CD1 mouse assessed as inhibition of acetic acid induced writhing dosed subcutaneously 30 mins before acetic acid challenge; format: functional
Method in brief: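 Mice received the drug subcutaneously across a range of doses, then underwent the acetic acid induced writhing test. Inhibition of writhing was scored against a control group. Data are mean SEM, n = 5−6 mice per group. ED₅₀ was taken from the dose–response curve.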

[10] = target: Kappa-type opioid receptor (Cavia porcellus, UniProt P41144); experiment: Displacement of [3H]ethylketocyclazocine from kappa opioid receptor in guinea pig brain
Chain of Kappa-type opioid receptor (Cavia porcellus, UniProt P41144) (P41144 whole entry): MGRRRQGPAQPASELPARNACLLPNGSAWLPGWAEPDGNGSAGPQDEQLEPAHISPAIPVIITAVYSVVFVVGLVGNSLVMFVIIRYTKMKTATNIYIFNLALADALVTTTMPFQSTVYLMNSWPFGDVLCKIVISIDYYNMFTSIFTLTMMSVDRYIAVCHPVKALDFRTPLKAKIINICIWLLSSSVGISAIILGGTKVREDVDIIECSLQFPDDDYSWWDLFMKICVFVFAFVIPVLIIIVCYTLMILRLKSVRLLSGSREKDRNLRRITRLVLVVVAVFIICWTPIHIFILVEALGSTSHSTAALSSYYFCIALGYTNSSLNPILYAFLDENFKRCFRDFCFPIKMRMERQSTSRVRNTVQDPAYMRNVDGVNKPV

Chain of D(2) dopamine receptor (P14416 whole entry): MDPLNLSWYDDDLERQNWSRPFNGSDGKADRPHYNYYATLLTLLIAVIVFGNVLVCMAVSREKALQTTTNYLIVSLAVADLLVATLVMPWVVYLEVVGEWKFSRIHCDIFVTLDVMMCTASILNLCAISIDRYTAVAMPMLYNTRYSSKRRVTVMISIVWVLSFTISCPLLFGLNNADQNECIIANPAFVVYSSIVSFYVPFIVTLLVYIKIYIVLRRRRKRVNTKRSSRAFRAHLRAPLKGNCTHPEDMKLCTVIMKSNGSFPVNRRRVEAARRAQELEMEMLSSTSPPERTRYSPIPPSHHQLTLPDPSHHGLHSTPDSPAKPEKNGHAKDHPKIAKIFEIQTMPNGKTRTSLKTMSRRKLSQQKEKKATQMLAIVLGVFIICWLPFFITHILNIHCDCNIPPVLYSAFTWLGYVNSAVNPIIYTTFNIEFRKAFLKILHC
T1 sequence (P41145 whole entry): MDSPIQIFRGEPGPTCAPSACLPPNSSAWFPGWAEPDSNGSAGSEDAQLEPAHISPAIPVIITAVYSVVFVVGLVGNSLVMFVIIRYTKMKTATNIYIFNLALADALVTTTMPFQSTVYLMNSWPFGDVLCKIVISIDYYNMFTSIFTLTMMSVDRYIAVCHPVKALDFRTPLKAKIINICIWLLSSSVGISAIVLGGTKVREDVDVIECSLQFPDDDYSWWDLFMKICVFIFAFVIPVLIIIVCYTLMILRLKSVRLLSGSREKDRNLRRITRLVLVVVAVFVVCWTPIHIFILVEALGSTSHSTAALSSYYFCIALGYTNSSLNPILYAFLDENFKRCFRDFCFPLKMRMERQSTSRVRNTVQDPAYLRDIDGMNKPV
Chain of Delta-type opioid receptor (P41143 whole entry): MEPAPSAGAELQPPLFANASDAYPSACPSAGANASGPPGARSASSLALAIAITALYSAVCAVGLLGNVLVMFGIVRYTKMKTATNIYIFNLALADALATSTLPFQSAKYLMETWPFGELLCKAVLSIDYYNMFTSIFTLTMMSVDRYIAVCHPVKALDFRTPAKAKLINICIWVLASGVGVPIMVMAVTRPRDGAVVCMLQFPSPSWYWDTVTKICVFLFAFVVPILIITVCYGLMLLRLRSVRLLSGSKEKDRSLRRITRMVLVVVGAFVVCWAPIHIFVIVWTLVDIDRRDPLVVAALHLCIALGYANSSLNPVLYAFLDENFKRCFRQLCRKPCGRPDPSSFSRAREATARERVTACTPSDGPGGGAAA
Chain of D(3) dopamine receptor (P35462 whole entry): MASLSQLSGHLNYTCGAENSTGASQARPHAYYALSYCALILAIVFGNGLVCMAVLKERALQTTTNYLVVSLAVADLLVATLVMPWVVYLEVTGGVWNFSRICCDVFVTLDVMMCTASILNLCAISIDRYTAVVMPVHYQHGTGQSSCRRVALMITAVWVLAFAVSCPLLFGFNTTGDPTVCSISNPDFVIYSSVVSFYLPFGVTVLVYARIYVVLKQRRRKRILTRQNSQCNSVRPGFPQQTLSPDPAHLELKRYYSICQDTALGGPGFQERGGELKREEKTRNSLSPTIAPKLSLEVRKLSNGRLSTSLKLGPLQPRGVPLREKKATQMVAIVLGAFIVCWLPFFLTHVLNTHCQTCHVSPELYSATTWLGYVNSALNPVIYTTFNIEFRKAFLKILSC
Chain of D(1A) dopamine receptor (P21728 whole entry): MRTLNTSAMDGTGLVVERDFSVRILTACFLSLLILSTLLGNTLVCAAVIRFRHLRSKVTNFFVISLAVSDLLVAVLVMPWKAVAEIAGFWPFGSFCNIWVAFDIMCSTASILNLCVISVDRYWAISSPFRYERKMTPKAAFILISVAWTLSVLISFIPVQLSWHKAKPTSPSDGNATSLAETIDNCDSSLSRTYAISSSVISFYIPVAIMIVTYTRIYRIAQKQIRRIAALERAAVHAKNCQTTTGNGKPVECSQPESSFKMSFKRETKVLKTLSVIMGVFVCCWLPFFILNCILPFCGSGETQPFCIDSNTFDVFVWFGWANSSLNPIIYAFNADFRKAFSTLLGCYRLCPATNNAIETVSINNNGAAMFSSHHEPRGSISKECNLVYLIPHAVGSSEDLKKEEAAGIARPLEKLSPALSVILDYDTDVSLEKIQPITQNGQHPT
Chain of Mu-type opioid receptor (P35372 whole entry): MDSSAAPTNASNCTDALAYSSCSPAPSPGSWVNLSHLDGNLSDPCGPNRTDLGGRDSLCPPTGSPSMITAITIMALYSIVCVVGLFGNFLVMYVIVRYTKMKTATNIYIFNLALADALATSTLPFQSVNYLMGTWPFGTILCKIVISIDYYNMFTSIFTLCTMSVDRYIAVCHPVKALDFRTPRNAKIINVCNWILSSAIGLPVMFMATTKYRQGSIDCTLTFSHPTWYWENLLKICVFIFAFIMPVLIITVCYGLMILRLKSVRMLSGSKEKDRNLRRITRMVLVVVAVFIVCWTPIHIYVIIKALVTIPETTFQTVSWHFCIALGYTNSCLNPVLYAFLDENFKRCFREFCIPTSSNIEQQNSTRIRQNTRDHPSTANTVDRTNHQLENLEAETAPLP

Compound	EC50 [4]	Ki [6]	Ki [7]	Ki [1]	Ki [2]	Ki [3]	Ki [5]	Activity [8]	Activity [9]	ED50 ([9]; CD1, sc)	IC50 [10]
Oc1cccc(CCN(CCc2ccccc2)CC2CCC2)c1	–	–	–	450 nM	282 nM	> 10000 nM	> 10000 nM	inactive	Dose-dependent effect	1.91 mg/kg	–
Oc1cccc(CCN(CCc2ccccc2)CC2CC2)c1	–	–	–	118 nM	168 nM	> 10000 nM	> 10000 nM	–	–	–	–
CCCN(CCc1ccccc1)CCc1cccc(O)c1	49.1 nM	594 nM	8.13 nM	64.4 nM	21.8 nM	> 10000 nM	3710 nM	–	–	–	57 nM

More lines, main results first:

EC50 [4]	Ki [6]	Ki [7]	Compound	Ki [1]	Ki [2]	Ki [3]	Ki [5]	Activity [8]	Activity [9]	ED50 ([9]; CD1, sc)	IC50 [10]
647 nM	788 nM	141 nM	CCCCCCN(CCc1ccccc1)CCc1cccc(O)c1	831 nM	1150 nM	> 10000 nM	3570 nM	–	–	–	–
86.4 nM	325 nM	12.6 nM	CCCCCN(CCc1ccccc1)CCc1cccc(O)c1	1420 nM	1100 nM	> 10000 nM	1320 nM	–	–	–	–
46.2 nM	412 nM	10.9 nM	CCCCN(CCc1ccccc1)CCc1cccc(O)c1	1230 nM	1150 nM	> 10000 nM	2430 nM	–	–	–	–
